# Measurements: ChEMBL document CHEMBL3297731, “The design and discovery of water soluble 4-substituted-2,6-dimethylfuro[2,3-d]pyrimidines as multitargeted receptor tyrosine kinase inhibitors and microtubule targeting antitumor agents” (Bioorg Med Chem, 2014)
# Activity calls are given as the source filed them. The calls are words filed in the database; no cut-off is given here.
# Key:
# [1] = test system: A-431; test: Cytotoxicity against human A431 cells by SRB assay; type: functional, cell-based
# [2] = target: Tubulin (Sus scrofa, UniProt P02554+P02550); test: Inhibition of pig brain tubulin polymerization by spectrophotometric analysis
# [3] = Growth inhibition of human MOLT4 cells by SRB assay; type: functional; settings: MOLT-4
# [4] = test system: MDA-MB-435; test: Antiproliferative activity against human MDA-MB-435 cells; type: functional, cell-based
# [5] = test system: HeLa; test: Antiproliferative activity against human HeLa cells; type: functional, cell-based
# [6] = test system: SK-OV-3; test: Antiproliferative activity against human SKOV3 cells; type: functional, cell-based
# [7] = target: Platelet-derived growth factor receptor beta (Homo sapiens, UniProt P09619); test: Inhibition of PDGFRbeta in human SH-SY5Y cells by phosphotyrosine ELISA assay; type: cell-based
# Chain of Platelet-derived growth factor receptor beta (P09619 whole entry): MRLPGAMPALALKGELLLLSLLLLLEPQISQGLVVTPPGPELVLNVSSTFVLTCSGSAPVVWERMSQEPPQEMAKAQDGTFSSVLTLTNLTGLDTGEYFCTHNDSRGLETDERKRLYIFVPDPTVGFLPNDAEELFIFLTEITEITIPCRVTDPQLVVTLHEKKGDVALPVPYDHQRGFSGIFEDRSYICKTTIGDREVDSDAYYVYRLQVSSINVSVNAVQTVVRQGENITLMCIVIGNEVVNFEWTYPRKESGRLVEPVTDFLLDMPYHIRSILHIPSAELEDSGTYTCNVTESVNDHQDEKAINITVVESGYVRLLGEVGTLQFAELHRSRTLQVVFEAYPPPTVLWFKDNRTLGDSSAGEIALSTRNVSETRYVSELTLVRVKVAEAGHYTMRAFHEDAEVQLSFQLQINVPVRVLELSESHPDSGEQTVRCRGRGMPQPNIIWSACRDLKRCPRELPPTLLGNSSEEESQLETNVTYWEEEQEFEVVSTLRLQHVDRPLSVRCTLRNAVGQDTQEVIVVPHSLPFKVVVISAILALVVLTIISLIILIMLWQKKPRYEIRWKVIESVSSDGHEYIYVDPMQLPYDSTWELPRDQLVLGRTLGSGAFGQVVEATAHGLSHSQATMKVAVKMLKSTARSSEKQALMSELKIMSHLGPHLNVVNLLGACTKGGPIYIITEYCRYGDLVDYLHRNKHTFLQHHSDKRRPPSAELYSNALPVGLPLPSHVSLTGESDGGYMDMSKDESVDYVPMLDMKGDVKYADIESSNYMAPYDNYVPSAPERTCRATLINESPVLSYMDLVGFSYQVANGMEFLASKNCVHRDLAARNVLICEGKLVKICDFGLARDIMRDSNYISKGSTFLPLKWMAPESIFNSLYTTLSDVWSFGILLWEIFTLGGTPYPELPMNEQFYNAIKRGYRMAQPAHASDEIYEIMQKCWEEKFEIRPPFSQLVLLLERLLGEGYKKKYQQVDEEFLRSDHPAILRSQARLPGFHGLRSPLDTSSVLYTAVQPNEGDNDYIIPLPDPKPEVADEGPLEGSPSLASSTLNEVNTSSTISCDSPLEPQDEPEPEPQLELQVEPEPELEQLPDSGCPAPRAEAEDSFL
# [8] = target: Epidermal growth factor receptor (Homo sapiens, UniProt P00533); type: cell-based, A-431
# Chain of Epidermal growth factor receptor (P00533 whole entry): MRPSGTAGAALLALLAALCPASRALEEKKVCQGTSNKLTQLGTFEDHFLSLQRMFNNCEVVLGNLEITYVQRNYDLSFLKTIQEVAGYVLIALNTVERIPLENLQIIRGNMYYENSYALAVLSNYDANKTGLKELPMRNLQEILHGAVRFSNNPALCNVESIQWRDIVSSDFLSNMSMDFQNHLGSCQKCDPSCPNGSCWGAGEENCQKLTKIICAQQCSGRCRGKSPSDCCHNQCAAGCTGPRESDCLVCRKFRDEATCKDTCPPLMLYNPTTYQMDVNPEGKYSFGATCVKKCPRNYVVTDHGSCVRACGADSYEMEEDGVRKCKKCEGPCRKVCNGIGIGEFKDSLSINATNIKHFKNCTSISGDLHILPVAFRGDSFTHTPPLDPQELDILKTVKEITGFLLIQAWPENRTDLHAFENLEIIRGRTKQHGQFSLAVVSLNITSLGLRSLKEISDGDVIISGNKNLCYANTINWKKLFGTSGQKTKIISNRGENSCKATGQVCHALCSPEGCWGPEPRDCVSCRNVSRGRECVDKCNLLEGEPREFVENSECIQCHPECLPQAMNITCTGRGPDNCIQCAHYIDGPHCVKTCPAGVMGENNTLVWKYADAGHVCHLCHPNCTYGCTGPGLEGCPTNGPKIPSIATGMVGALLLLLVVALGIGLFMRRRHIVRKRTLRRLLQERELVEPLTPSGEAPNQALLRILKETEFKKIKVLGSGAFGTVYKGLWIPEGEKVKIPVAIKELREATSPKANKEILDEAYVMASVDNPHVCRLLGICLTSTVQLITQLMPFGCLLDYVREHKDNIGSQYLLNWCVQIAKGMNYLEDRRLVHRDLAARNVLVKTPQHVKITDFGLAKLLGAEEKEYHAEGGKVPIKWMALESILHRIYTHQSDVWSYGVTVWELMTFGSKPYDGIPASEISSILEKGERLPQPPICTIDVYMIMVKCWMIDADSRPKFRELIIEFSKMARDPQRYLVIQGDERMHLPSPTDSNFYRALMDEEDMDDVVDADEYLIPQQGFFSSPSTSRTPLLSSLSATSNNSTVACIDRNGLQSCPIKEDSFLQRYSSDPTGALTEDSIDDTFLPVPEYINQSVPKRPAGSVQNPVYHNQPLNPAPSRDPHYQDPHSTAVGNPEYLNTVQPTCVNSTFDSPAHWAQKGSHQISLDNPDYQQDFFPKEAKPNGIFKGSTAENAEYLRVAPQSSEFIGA
# [9] = test system: SK-OV-3; test: Antiproliferative activity against human SKOV3 cells expressing MDR1/M-6-6; type: functional, cell-based
# [10] = target: Vascular endothelial growth factor receptor 2 (Homo sapiens, UniProt P35968); type: cell-based, U-251
# Chain of Vascular endothelial growth factor receptor 2 (P35968 whole entry): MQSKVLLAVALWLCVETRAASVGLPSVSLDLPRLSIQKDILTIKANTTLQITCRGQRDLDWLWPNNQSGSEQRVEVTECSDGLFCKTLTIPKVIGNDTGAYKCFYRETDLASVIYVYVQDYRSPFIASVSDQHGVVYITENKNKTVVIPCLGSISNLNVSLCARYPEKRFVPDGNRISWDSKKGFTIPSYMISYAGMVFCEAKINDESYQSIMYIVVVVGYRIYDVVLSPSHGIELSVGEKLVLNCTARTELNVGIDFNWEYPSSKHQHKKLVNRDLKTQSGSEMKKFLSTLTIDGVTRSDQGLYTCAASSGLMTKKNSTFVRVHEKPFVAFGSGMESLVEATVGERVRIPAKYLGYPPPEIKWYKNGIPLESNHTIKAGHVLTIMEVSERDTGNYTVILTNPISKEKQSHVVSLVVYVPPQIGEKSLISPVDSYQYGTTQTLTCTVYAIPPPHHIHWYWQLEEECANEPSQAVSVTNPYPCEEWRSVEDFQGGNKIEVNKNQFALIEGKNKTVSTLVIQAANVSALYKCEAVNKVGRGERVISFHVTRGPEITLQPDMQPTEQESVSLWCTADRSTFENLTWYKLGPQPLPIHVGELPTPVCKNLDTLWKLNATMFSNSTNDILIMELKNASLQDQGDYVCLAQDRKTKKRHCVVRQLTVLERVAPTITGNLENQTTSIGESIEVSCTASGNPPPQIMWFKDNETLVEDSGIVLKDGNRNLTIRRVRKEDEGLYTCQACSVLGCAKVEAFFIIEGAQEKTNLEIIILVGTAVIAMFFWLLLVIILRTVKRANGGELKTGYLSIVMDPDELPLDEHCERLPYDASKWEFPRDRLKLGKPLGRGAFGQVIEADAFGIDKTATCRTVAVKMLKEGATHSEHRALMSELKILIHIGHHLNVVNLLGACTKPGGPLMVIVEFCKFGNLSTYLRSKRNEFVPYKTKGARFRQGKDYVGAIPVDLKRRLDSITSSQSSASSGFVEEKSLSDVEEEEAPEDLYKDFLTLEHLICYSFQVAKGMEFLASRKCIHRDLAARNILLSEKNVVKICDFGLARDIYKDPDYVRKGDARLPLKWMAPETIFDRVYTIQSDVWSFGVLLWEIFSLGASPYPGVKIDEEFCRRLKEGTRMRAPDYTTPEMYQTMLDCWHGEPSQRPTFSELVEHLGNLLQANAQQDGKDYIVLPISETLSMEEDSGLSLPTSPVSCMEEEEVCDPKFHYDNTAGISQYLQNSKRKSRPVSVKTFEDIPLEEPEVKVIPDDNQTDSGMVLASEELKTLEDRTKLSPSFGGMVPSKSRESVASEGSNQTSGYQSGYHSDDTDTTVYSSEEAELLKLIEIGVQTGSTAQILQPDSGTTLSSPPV
# [11] = test system: Chorioallantoic membrane; test: Antiangiogenic activity in fertile leghorn chicken egg Chorioallantoic membrane assessed as inhibition of human VEGF-165/bFGF-induced angiogenesis after 48 hrs by CAM assay; type: functional, tissue-based; settings: Gallus gallus
# [12] = test system: HeLa; test: Antiproliferative activity against human HeLa cells expressing beta3-tubulin; type: functional, cell-based
# [13] = test system: MCF7; test: Cytotoxicity against human ER-positive MCF7 cells; type: functional, cell-based
# [14] = test system: MDA-MB-231; test: Cytotoxicity against human triple negative MDA-MB-231 cells; type: functional, cell-based
# [15] = test system: 4T1; test: Cytotoxicity against mouse triple negative 4T1 cells; type: functional, cell-based
# [16] = test system: MDA-MB-435; test: Cytotoxicity against human MDA-MB-435 cells; type: functional, cell-based
# [17] = test system: MDA-MB-468; test: Cytotoxicity against human triple negative MDA-MB-468 cells; type: functional, cell-based
# [18] = test system: HUVEC; test: Cytotoxicity against HUVEC; type: cell-based; settings: Homo sapiens
# [19] = test system: MCF7; test: Cytotoxicity against human taxoid-resistant MCF7 cells; type: functional, cell-based
# [20] = test system: Mus musculus; test: Toxicity in human MDA-MB-435 cells […] assessed as increase in body weight at 50 mg/kg; type: organism-based; set-up: dose 50 mg/kg; settings: in vivo
# [21] = test system: Mus musculus; test: Toxicity in luciferase/GFP-tagged mouse 4T1 cells allografted in BALBc/J mouse assessed as body weight loss at 50 mg/kg twice weekly starting at day 7 and continuing to day 32; type: organism-based; set-up: dose 50 mg/kg; settings: in vivo
# Procedure, shortened: (§1)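 750 4T1-Luc2/GFP cells (>98% GFP+) in PBS/1 mM EDTA implanted into fat pad #4 of 8 wk female BALB/c mice. MTD doses given twice weekly (docetaxel weekly), day 7 to day 32; DMSO/solutol-15/D5W vehicle. Calipers, ellipsoid volume; weights before each dose; 7-10 mice per group; lungs imaged fresh by fluorescence at day 33.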
# [22] = in vivo; settings: BALBc/J, mouse
# [23] = test system: 4T1; test: Antitumor activity against luciferase/GFP-tagged mouse 4T1 cells allografted in BALBc/J mouse assessed as reduction in primary tumor growth at 50 mg/kg twice weekly starting at day 7 and continuing to day 32; type: functional, organism-based; set-up: dose 50 mg/kg; procedure, shortened: as §1
# [24] = test system: MDA-MB-435 (Homo sapiens); test: Induction of apoptosis in human MDA-MB-435 cells assessed as PARP cleavage at 75 nM after 18 to 36 hrs by Western blot analysis
# [25] = test system: 4T1; test: Antitumor activity against luciferase/GFP-tagged mouse 4T1 cells allografted in BALBc/J mouse assessed as reduction in tumor size at 50 mg/kg twice weekly starting at day 7 and continuing to day 32; type: functional, organism-based; set-up: dose 50 mg/kg; procedure, shortened: as §1
# [26] = test system: MDA-MB-435; test: Antitumor activity against human MDA-MB-435 cells […] assessed as decrease in tumor vascular density at 50 mg/kg by CD31/PECAM-1 immunohistochemical staining; type: functional, organism-based; set-up: dose 50 mg/kg
# [27] = test system: MDA-MB-435 (Homo sapiens); test: Induction of apoptosis in human MDA-MB-435 cells assessed as PARP cleavage at 75 nM after 18 hrs by Western blot analysis
# [28] = test system: HeLa; test: Cell cycle arrest in human HeLa cells assessed as accumulation at G2/M phase after 18 hrs by flow cytometric analysis; type: functional, cell-based
# Procedure, shortened: (§2)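 HeLa cells allowed to adhere 24 h, then drug-treated (18 h per legend; harvest stated 24 h in methods). Stained with Krishan's reagent; DNA content measured by flow cytometry.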
# [29] = test system: HeLa; test: Cell cycle arrest in human HeLa cells assessed as effect on accumulation at G1 phase at 40 to 50 nM after 18 hrs by flow cytometric analysis; type: functional, cell-based; procedure, shortened: as §2
# [30] = test system: MDA-MB-435; test: Antitumor activity against human MDA-MB-435 cells […] assessed as decrease in tumor growth at 50 mg/kg relative to untreated control; type: functional, organism-based; set-up: dose 50 mg/kg
# [31] = test system: HeLa; test: Cell cycle arrest in human HeLa cells assessed as accumulation at G2/M phase at 40 to 50 nM after 18 hrs by flow cytometric analysis; type: functional, cell-based; procedure, shortened: as §2
# [32] = test system: 4T1; test: Antitumor activity against luciferase/GFP-tagged mouse 4T1 cells allografted in BALBc/J mouse assessed as reduction in number of lung metastases at 50 mg/kg twice weekly starting at day 7 and continuing to day 32; type: functional, organism-based; set-up: dose 50 mg/kg; procedure, shortened: as §1
# [33] = target: Tubulin (Sus scrofa) (UniProt P02554+P02550); settings: 5 uM
# Chain of Tubulin (Sus scrofa) (P02550 whole entry, looked up): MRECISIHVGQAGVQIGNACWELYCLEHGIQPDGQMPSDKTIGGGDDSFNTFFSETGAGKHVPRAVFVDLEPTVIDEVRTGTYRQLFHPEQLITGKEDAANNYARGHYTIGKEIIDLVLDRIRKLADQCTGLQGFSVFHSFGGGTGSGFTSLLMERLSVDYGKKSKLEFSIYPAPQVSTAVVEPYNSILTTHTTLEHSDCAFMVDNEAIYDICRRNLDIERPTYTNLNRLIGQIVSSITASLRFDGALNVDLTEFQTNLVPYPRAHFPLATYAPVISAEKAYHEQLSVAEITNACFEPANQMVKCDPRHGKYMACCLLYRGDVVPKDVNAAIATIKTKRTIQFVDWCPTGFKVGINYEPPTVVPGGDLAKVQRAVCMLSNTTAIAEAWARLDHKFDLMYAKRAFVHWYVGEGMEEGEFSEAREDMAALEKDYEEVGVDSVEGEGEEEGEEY
# Chain of Tubulin (Sus scrofa) (P02554 whole entry, looked up): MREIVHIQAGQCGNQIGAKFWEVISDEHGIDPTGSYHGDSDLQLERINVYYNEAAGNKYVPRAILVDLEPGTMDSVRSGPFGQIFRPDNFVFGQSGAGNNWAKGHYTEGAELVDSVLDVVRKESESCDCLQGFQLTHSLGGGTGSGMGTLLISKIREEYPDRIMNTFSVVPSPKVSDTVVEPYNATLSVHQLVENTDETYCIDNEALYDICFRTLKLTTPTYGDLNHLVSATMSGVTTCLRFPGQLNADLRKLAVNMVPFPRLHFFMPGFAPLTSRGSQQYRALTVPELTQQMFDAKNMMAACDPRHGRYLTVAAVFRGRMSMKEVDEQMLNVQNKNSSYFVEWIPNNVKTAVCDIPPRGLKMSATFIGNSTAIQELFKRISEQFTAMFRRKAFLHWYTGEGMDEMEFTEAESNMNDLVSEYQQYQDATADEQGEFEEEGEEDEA
# [34] = test system: 4T1; test: Antitumor activity against luciferase/GFP-tagged mouse 4T1 cells allografted in BALBc/J mouse assessed as reduction in primary tumor growth at 35 mg/kg twice weekly starting at day 7 and continuing to day 32; type: functional, organism-based; set-up: dose 35 mg/kg; procedure, shortened: as §1
smiles,measurement,setting,value
COc1cccc2c1C(=O)c1c(O)c3c(c(O)c1C2=O)C[C@@](O)(C(=O)CO)C[C@@H]3O[C@H]1C[C@H](N)[C@H](O)[C@H](C)O1 [DOXORUBICIN],IC50,[1],0.00135 µM
COc1ccc(N(C)c2nc(C)nc3oc(C)cc23)cc1 [listing 1 of 2 here],IC50,[2],1.9 µM
same,GI50,[3],0.0679 µM
CCCCN(c1ccc(OC)cc1)c1nc(C)nc2oc(C)cc12,IC50,[4],> 10 µM
same,IC50,[5],> 10 µM
same,IC50,[6],> 10 µM
same,IC50,[7],0.0565 µM
same,IC50,[8],0.34 µM
same,IC50,[9],> 10 µM
same,IC50,[10],0.0344 µM
same,IC50,[11],32.6 µM
same,IC50,[12],> 10 µM
Cc1nc(Nc2ccc(F)c(Cl)c2)c2cc(C)oc2n1,IC50,[8],0.0302 µM
same,IC50,[10],0.0582 µM
Cc1nc(Nc2cccc3[nH]ccc23)c2cc(C)oc2n1,IC50,[7],0.0283 µM
same,IC50,[8],0.0902 µM
same,IC50,[10],0.102 µM
same,IC50,[11],22.6 µM
Cc1nc(Nc2ccc(C(F)(F)F)cc2)c2cc(C)oc2n1,IC50,[7],0.0661 µM
same,IC50,[8],0.122 µM
same,IC50,[10],0.0662 µM
COc1ccc(Nc2nc(C)nc3oc(C)cc23)cc1,IC50,[7],0.0635 µM
same,IC50,[8],0.0422 µM
same,IC50,[10],0.0431 µM
C#Cc1cccc(Nc2nc(C)nc3oc(C)cc23)c1,IC50,[7],0.0162 µM
same,IC50,[8],0.03 µM
same,IC50,[10],0.0763 µM
same,IC50,[11],18.2 µM
CCN(c1ccc(OC)cc1)c1nc(C)nc2oc(C)cc12,IC50,[4],0.137 µM
same,IC50,[5],0.167 µM
same,IC50,[6],0.228 µM
same,IC50,[7],0.0271 µM
same,IC50,[8],0.0707 µM
same,IC50,[9],0.27 µM
same,IC50,[10],0.0106 µM
same,IC50,[11],19.2 µM
same,IC50,[12],0.206 µM
COc1ccc(N(c2nc(C)nc3oc(C)cc23)C(C)C)cc1,IC50,[4],3 µM
same,IC50,[5],2.9 µM
same,IC50,[6],3.8 µM
same,IC50,[7],0.0231 µM
same,IC50,[8],0.0844 µM
same,IC50,[9],7.4 µM
same,IC50,[10],0.0156 µM
same,IC50,[11],18.9 µM
same,IC50,[12],4.07 µM
CC(=O)O[C@H]1C(=O)[C@@]2(C)[C@H]([C@H](OC(=O)c3ccccc3)[C@]3(O)C[C@H](OC(=O)[C@H](O)[C@@H](NC(=O)c4ccccc4)c4ccccc4)C(C)=C1C3(C)C)[C@]1(OC(C)=O)CO[C@@H]1C[C@@H]2O [PACLITAXEL],IC50,[4],0.00193 µM
CS(=O)(=O)CCNCc1ccc(-c2ccc3ncnc(Nc4ccc(OCc5cccc(F)c5)c(Cl)c4)c3c2)o1 [LAPATINIB],IC50,[13],0.0649 µM
same,IC50,[14],0.02 µM
same,IC50,[15],0.0104 µM
same,IC50,[16],0.0297 µM
same,IC50,[17],0.0832 µM
CCN(CC)CCNC(=O)c1c(C)[nH]c(/C=C2\C(=O)Nc3ccc(F)cc32)c1C [SUNITINIB],IC50,[18],0.0118 µM
same,IC50,[19],0.0293 µM
same,IC50,[13],0.0271 µM
same,IC50,[14],0.0223 µM
same,IC50,[15],0.016 µM
same,IC50,[16],0.0097 µM
same,IC50,[17],0.0061 µM
COc1ccc(N(C)c2nc(C)nc3oc(C)cc23)cc1.Cl,Activity,[20],Non-toxic
same,IC50,[18],0.172 µM
same,IC50,[19],0.13 µM
same,IC50,[4],0.047 µM
same,IC50,[13],0.138 µM
same,IC50,[14],0.148 µM
same,Activity,[21],Non-toxic
same,IC50,[5],0.0406 µM
same,IC50,[15],0.0979 µM
same,MTD,[22],50 mg/kg
same,IC50,[12],0.0447 µM
same,IC50,[17],0.0071 µM
COc1ccc(N(C)c2nc(C)nc3oc(C)cc23)cc1 [listing 2 of 2 here],inhibition,[23],Active
same,Activity,[24],Active
same,inhibition,[25],Active
same,Activity,[26],Active
same,Activity,[27],Active
same,inhibition,[28],Dose-dependent effect
same,Activity,[29],inactive
same,inhibition,[30],Active
same,Activity,[31],Active
same,inhibition,[32],Active
same,inhibition,[33],86%
Cc1nc(Nc2ccc(Cl)cc2)c2cc(C)oc2n1,IC50,[8],0.102 µM
same,IC50,[10],0.0702 µM
CCCN(c1ccc(OC)cc1)c1nc(C)nc2oc(C)cc12,IC50,[4],1.4 µM
same,IC50,[5],1.24 µM
same,IC50,[6],1.6 µM
same,IC50,[7],0.0299 µM
same,IC50,[9],3.4 µM
same,IC50,[10],0.0085 µM
same,IC50,[11],16.7 µM
same,IC50,[12],1.5 µM
CC(=O)O[C@@]12CO[C@@H]1C[C@H](O)[C@@]1(C)C(=O)[C@H](O)C3=C(C)[C@@H](OC(=O)[C@H](O)[C@@H](NC(=O)OC(C)(C)C)c4ccccc4)C[C@@](O)([C@@H](OC(=O)c4ccccc4)[C@H]21)C3(C)C.O.O.O [DOCETAXEL],IC50,[18],0.0567 µM
same,IC50,[19],> 1 µM
same,IC50,[13],0.0593 µM
same,IC50,[14],0.016 µM
same,IC50,[15],0.0634 µM
same,MTD,[22],35 mg/kg
same,IC50,[16],0.0027 µM
same,inhibition,[34],Active
same,IC50,[17],0.0691 µM
Cc1nc(Nc2ccccc2)c2cc(C)oc2n1,IC50,[8],0.113 µM
Cc1nc(Nc2cccc3ccccc23)c2cc(C)oc2n1,IC50,[8],0.145 µM
same,IC50,[10],0.0322 µM
